Rows were chosen to be rich in hits. Some 2.9% of all compounds tested hit in one or more screens of this group.
mABHD4 FP – inhibits mouse alpha/beta hydrolase domain 4 | Q8VD66 | purified mABHD4, FP-Rh probe fluorescence polarization | inhibition, % at 8.92 µM | hit rate 0.54% among 370,000;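 active = inhibition exceeding the mean over every tested compound plus 3 SD, cut at about 30% in these data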;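 also: 0% = plate median of compound wells and 100% = S159A mutant with DMSO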
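Assay system: wild-type mouse ABHD4 protein; compound: single nominal dose of 8.92 µM, 0.89% DMSO final; schedule: 45 min + 60 min at 25 °C; measured by: FP readout, ex 525 nm / em 598 nm; evaluation: % inhibition of FP-Rh probe binding versus controls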
PRMT1 FP inh – blocks human protein arginine methyltransferase 1. recombinant PRMT1, activity-based probe fluorescence polarization. inhibition, % at 2.79 µM. hit rate 1.3% among 370,000. AID 652257;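 active = inhibition above about 21% made by adding two undisclosed values, limit read from the data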
PAD4 FP inh – PAD4 (human) enzyme inhibition. recombinant PAD4, RCA probe fluorescence polarization. AID 485272. hit rate 0.41% among 330,000. inhibition, % at 6.36 µM;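 active = percent inhibition above a cutoff equal to the mean of all tested compounds plus 3 SD, cut at about 15% in these data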;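 also: 0% = PAD4 with RCA probe and DMSO and 100% = probe without PAD4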
SIAE inh – human SIAE inhibition, primary screen; Q9HAT2; SIAE FP-Rh probe binding, fluorescence polarization; inhibition, % at 9.66 µM; hit rate 0.69% among 370,000; AID 1053197;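 active = inhibition above a cutoff: mean of compounds within the control limits plus 3 SD of those, cut at about 17% in these data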;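 also: 0% = plate median of compound wells and 100% = probe without SIAE protein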
Target sequence (Q9HAT2 whole entry, looked up): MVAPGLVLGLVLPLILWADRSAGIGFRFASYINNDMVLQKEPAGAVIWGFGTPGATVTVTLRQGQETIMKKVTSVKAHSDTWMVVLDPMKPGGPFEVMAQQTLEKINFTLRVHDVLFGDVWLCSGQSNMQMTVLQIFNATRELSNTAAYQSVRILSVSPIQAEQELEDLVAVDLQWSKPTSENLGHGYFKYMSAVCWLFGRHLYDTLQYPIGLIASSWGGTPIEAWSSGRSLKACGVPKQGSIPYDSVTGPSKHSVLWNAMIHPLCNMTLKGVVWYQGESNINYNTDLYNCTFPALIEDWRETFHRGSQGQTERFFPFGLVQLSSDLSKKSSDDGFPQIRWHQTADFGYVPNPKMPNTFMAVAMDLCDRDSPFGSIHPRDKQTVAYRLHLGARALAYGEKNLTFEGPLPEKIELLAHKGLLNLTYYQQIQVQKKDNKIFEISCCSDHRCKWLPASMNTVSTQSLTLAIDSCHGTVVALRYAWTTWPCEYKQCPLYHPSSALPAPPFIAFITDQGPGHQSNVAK
TCR CD3 inh – human TCR-CD3 binding inhibition | hit rate 0.37% among 360,000 | AID 651800 | inhibition, % at 9.4 µM | TAMRA-labeled TCR probe fluorescence, biochemical; in the data active = inhibition above about 19%;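 also: recombinant mutant TCR 2C K166C tagged with TAMRA read by polarization; 0% = receptor in buffer alone and 100% = receptor with positive control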
HTRA1 inh – HTRA1 (human) protease inhibition; inhibition, % at 5.96 µM; Q92743; hit rate 0.5% among 340,000; recombinant HTRA1, FP-rhodamine activity-based probe, fluorescence polarization; in the data active = inhibition above about 36%;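 also: 0% = enzyme with DMSO and 100% = wells lacking enzyme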
SIAE confirm – confirmation of human SIAE inhibitors. hit rate 13% among 2,300. shares compounds with SIAE inh. SIAE FP-Rh activity-based probe, fluorescence polarization. AID 1117263. inhibition, % at 9.66 µM;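 active = mean inhibition of the replicates above the hit cutoff set in the primary screen, cut at about 17% in these data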;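 also: 0% = SIAE with DMSO and probe and 100% = probe without SIAE; inhibitors lower polarization as more probe stays unbound to SIAE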
An asterisk follows results filed as active.

How did O=C(Nc1ccncc1)c1ccc2ncsc2c1 do in these assays?
mABHD4 FP: 3.1; PRMT1 FP inh: -1.2; PAD4 FP inh: -0.4; SIAE inh: -12.5; TCR CD3 inh: 7.2; HTRA1 inh: -4.5

How did CC(=O)N1CCN(c2ccc(NCc3ccc4c(c3)OCO4)cc2)CC1 do in these assays?
mABHD4 FP: 18.1; PRMT1 FP inh: 6.9; PAD4 FP inh: 0.8; SIAE inh: 19.8*; TCR CD3 inh: 6.1; HTRA1 inh: 22.5; SIAE confirm: 5.5

What do the screens show for `COCCn1c(N)c(C#N)c2nc3ccccc3nc21`?
mABHD4 FP: 3.7; PRMT1 FP inh: 2.6; PAD4 FP inh: -5.8; SIAE inh: 19.0*; TCR CD3 inh: 1.2; HTRA1 inh: -2.0; SIAE confirm: 6.1

How did O=C(OC12CCCN(C1)/C(=C/c1ccccc1)C2)c1ccccc1 (centres undefined) do in these assays?
mABHD4 FP: 5.3; PRMT1 FP inh: -0.5; SIAE inh: -0.3

Results for COc1ccc(N2CCN(C(=O)CN3CCN(c4nc(-c5ccc(F)cc5)cs4)CC3)CC2)cc1 ?
mABHD4 FP: -1.1; PRMT1 FP inh: -1.1; PAD4 FP inh: 0.2; SIAE inh: 28.1*; TCR CD3 inh: 5.0; HTRA1 inh: 4.7; SIAE confirm: 5.6

How did CCOC(=O)Cc1nc(N2CCN(C(=O)C3CCCO3)CC2)c2c(C)c(C(=O)OCC)sc2n1 (centres undefined) do in these assays?
mABHD4 FP: 0.6; PRMT1 FP inh: -10.6; SIAE inh: -2.3

How did COc1ccc(-c2noc(C3CCCN(C(=O)NC4CCC(C)CC4)C3)n2)cc1 (centres undefined) do in these assays?
mABHD4 FP: -0.3; PRMT1 FP inh: 2.0; SIAE inh: 8.1

What do the screens show for `CCOC(=O)CSc1nc2ccc(NC(C)=O)cc2s1`?
mABHD4 FP: -1.2; PRMT1 FP inh: 1.2; PAD4 FP inh: 1.1; SIAE inh: 2.8; TCR CD3 inh: -5.3; HTRA1 inh: 7.8

Results for COc1ccc(C(=O)OCCCN(C)C2CN(Cc3cn(Cc4ccccc4C(F)(F)F)nn3)S(=O)(=O)C2)cc1OC (centres undefined) ?
mABHD4 FP: 0.5; PRMT1 FP inh: -4.7; SIAE inh: -2.2

How did O=C1CCCN1c1ccc(S(=O)(=O)N2CCC(c3ccccc3)CC2)cc1 do in these assays?
mABHD4 FP: -3.7; PRMT1 FP inh: 3.9; PAD4 FP inh: 0.2; SIAE inh: 22.0*; TCR CD3 inh: -3.6; HTRA1 inh: -0.9; SIAE confirm: -2.1

What do the screens show for `COC(=O)c1ccccc1NC(=O)CSc1ncccn1`?
mABHD4 FP: 5.8; PRMT1 FP inh: -1.7; PAD4 FP inh: 2.1; SIAE inh: 4.7; TCR CD3 inh: 4.2; HTRA1 inh: 2.3

What do the screens show for `O=C(COCc1ccncc1)N1CCN(c2ccc(F)cc2Cl)CC1`?
mABHD4 FP: 4.4; PRMT1 FP inh: 2.0; SIAE inh: -1.3

Results for CN(C)/C=N/C(=S)Nc1cc(Cl)cc(Cl)c1 ?
mABHD4 FP: 0.1; PRMT1 FP inh: 0.4; PAD4 FP inh: -3.4; SIAE inh: 17.3*; TCR CD3 inh: 7.0; HTRA1 inh: -9.7; SIAE confirm: 1.1

How did Cc1ccccc1NC(=O)N(C)[C@H]1C[C@H]2c3[nH]c4c(-c5ccc6c(c5)OCO6)cccc4c3CCN2C[C@H]1[C@H](C)O do in these assays?
mABHD4 FP: 23.7; PRMT1 FP inh: 0.6; SIAE inh: 3.5

Results for CCCCN1CCN(C(=O)c2ccc(CNC(=O)c3cccc(Br)c3)cc2)CC1 ?
mABHD4 FP: -3.5; PRMT1 FP inh: -1.7; SIAE inh: 5.2

Results for O=C(C[n+]1cccc2ccccc21)c1ccc(Br)cc1 ?
mABHD4 FP: 1.5; PRMT1 FP inh: 0.6; PAD4 FP inh: -4.4; SIAE inh: 20.3*; TCR CD3 inh: -4.5; HTRA1 inh: -1.9; SIAE confirm: -4.3

What do the screens show for `CCN(CC)S(=O)(=O)c1ccc(C(=O)NCCSc2c[nH]c3ccccc23)cc1`?
mABHD4 FP: -7.5; PRMT1 FP inh: 1.1; PAD4 FP inh: -2.3; SIAE inh: 18.9*; TCR CD3 inh: -1.0; HTRA1 inh: -11.5; SIAE confirm: 0.0

High-throughput results as filed in PubChem BioAssay.
